Assay results: ChEMBL document CHEMBL2062469, “1-(2-Mercaptobenzenesulfonyl)-3-hydroxyguanidines--novel potent antiproliferatives, synthesis and in vitro biological activity” (2012)

Columns and labels:
Format in all cases: functional
NCI-H460 = test: Cytostatic activity against human NCI-H460 cells
In short: (§1)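 NCI-60 human tumor cell line screen run by the US National Cancer Institute under the NIH Developmental Therapeutics Program protocol. A single-dose prescreen at 10 µM came first. Selected compounds then went into the 5-dose assay. Cytostatic activity is reported as GI50 (µM).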

NCI-H522 = test: Cytostatic activity against human NCI-H522 cells; in short: as §1
HT-29 = test: Cytostatic activity against human HT-29 cells; in short: as §1
SF-268 = test: Cytostatic activity against human SF268 cells; in short: as §1
SNB-75 = test: Cytostatic activity against human SNB75 cells
In short: (§2)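 Human tumour cell lines from the NCI-60 panel, tested at the US National Cancer Institute under the NIH Developmental Therapeutics Program protocol. A single-dose prescreen at 10 µM came first. Selected compounds then went to a 5-dose assay, which gave GI50 and TGI values in µM.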

Malme-3M = test: Cytostatic activity against human MALME-3M cells; in short: as §1
M14 = test: Cytostatic activity against human M14 cells; in short: as §1
UACC-257 = test: Cytostatic activity against human UACC257 cells; in short: as §2
UACC-62 = test: Cytostatic activity against human UACC62 cells; in short: as §2
IGROV-1 = test: Cytostatic activity against human IGROV1 cells; in short: as §1
OVCAR-3 = test: Cytostatic activity against human OVCAR3 cells; in short: as §1
UO-31 = test: Cytostatic activity against human UO31 cells; in short: as §2
Hs-578T = test: Cytostatic activity against human Hs 578T cells; in short: as §1

SMILES | GI50 (NCI-H460) | GI50 (NCI-H522) | GI50 (HT-29) | GI50 (SF-268) | GI50 (SNB-75) | GI50 (Malme-3M) | GI50 (M14) | GI50 (UACC-257) | GI50 (UACC-62) | GI50 (IGROV-1) | GI50 (OVCAR-3) | GI50 (UO-31) | GI50 (Hs-578T)
N=C(NO)NS(=O)(=O)c1cc(-c2nc(-c3ccc(Cl)cc3)no2)c(Cl)cc1SCc1ccc2c(c1)OCO2 | 2.14 µM | 1.02 µM | 1.82 µM | 1.82 µM | 1.74 µM | 2.63 µM | 1.86 µM | 1.91 µM | 1.7 µM | 2.14 µM | 1.7 µM | 1.91 µM | 2.69 µM
COc1cc(CSc2cc(Cl)c(-c3nnc(-c4ccccc4)s3)cc2S(=O)(=O)NC(=N)NO)cc(OC)c1OC | 3.24 µM | 2.04 µM | 4.17 µM | 2.4 µM | 1.86 µM | 3.09 µM | 4.07 µM | 6.03 µM | 3.24 µM | 3.72 µM | 2.19 µM | 3.98 µM | 3.31 µM
COc1cc(CSc2cc(Cl)c(-c3nnc(-c4ccc(Cl)cc4)s3)cc2S(=O)(=O)NC(=N)NO)cc(OC)c1OC | 34.7 µM | 8.91 µM | 6.76 µM | 9.55 µM | 25.7 µM | 97.7 µM | 40.7 µM | 26.3 µM | 16.2 µM | 58.9 µM | 10.2 µM | 44.7 µM | 8.13 µM
COc1cc(CSc2cc(Cl)c(-c3nc(-c4ccccc4)no3)cc2S(=O)(=O)NC(=N)NO)cc(OC)c1OC | 4.37 µM | 3.8 µM | 7.24 µM | 6.92 µM | 3.98 µM | 13.5 µM | 6.61 µM | 13.2 µM | 3.09 µM | 5.62 µM | 4.79 µM | 4.47 µM | 7.41 µM
COc1cc(CSc2cc(Cl)c(-c3nc(-c4ccc(Cl)cc4)no3)cc2S(=O)(=O)NC(=N)NO)cc(OC)c1OC | 2.24 µM | 2.14 µM | 2.95 µM | 2.95 µM | 2.95 µM | 7.76 µM | 2.19 µM | 9.33 µM | 1.95 µM | 3.8 µM | 1.91 µM | 3.16 µM | 4.17 µM
